Assay [1] in a line: Antiinflammatory activity in mouse RAW264.7 cells assessed as inhibition of LPS-induced NO production pretreated for 30 mins followed by LPS stimulation for 24 hrs by Griess assay. The assay is classed as functional, cell-based. A digest of the protocol: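 Cells seeded at 5 × 10^4 per well, grown 24 h, pretreated 30 min, then stimulated with 500 ng/mL LPS for 24 h; 0.5% DMSO vehicle in all wells; LPS-only and unstimulated blanks included; L-NIL as positive control. Medium reacted with Griess reagent, absorbance at 540 nm; IC50 reported.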
Background: The Griess reaction detects nitrite, a stable product of nitric oxide.

In assay [2] the test system is RAW264.7. The assay can be described thus: Inhibition of NF-kappaB in mouse RAW264.7 cells assessed as reduction in LPS-induced TNF-alpha level pretreated for 30 mins followed by LPS stimulation for 24 hrs by ELISA. It counts as cell-based. A digest of the protocol: (§1)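 Pretreatment at 0.3, 1, 3 or 9 μM for 30 min, then LPS 500 ng/mL for 24 h; culture supernatant assayed for TNF-α and IL-6 by ELISA kits; means ± SD of three independent experiments.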
In general terms: An ELISA detects its analyte on a solid surface through an enzyme-linked reagent.

Assay [3] has as its system RAW264.7. In words: Inhibition of NF-kappaB in mouse RAW264.7 cells assessed as reduction in LPS-induced IL-6 level pretreated for 30 mins followed by LPS stimulation for 24 hrs by ELISA. The assay is classed as cell-based. A digest of the protocol:
as §1

In assay [4] the test system is RAW264.7. The assay can be described thus: Inhibition of NF-kappaB in mouse RAW264.7 cells assessed as reduction in LPS-induced iNOS protein expression pretreated for 30 mins followed by LPS stimulation for 12 hrs by Western blot analysis. It counts as cell-based. Summed up:
(§2)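 Cells 5 × 10^5 per well grown 24 h, serum-starved 12 h, pretreated 30 min, then LPS 500 ng/mL for 12 h. Lysates protein-normalized by BCA, 10% SDS-PAGE, PVDF, anti-iNOS or anti-COX-2 (1:1000) overnight at 4 °C, ECL detection; β-tubulin loading control.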
A general note: A western blot detects proteins with antibodies after separation by electrophoresis.

For assay [5], the system named is Mus musculus. In words: Antiinflammatory activity in BALB/c mouse assessed as inhibition of TPA-induced ear edema at 10 mg/ml applied topically pretreated for 30 mins followed by TPA exposure measured after 4 hrs. The assay is classed as functional. Summed up: (§3)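 Topical dosing of right ear at 2.5, 5 or 10 mg/mL, 30 min before TPA; left ear given acetone only as solvent control; 1% hydrocortisone as positive control. Mice killed 4 h after TPA, 7 mm central punches taken from both ears and weighed; edema rate (%) = [(weight right − weight left)/weight left] × 100%. n = 8 mice per group.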

The test system of assay [6] is Mus musculus. In words: Antiinflammatory activity in BALB/c mouse assessed as inhibition of TPA-induced ear edema applied topically pretreated for 30 mins followed by TPA exposure measured after 4 hrs. The assay is classed as functional. Summed up: as §3
For assay [7], the system named is RAW264.7. In words: Inhibition of LPS-induced NF-kappaB (unknown origin) transactivation expressed in mouse RAW264.7 cells pretreated for 30 mins followed by LPS stimulation for 6 hrs by luciferase reporter gene assay. Particulars: Homo sapiens. The assay is classed as cell-based. A digest of the protocol: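 RAW 264.7 line stably carrying NF-κB-driven firefly luciferase, maintained with 500 μg/mL G418; seeded 5 × 10^5 per well, 24 h, pretreated 30 min at 2.5–20 μM, then 500 ng/mL LPS for 6 h; 0.5% DMSO vehicle; 20 μM PDTC positive control. Lysate luminescence read; three independent experiments, means ± SD.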

Assay [8] has as its system RAW264.7. In words: Inhibition of NF-kappaB in mouse RAW264.7 cells assessed as reduction in LPS-induced degradation of IkappaB-alpha pretreated for 30 mins followed by LPS stimulation for 1 hr by Western blot analysis. It counts as cell-based. A digest of the protocol:
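Serum-starved (12 h) cells pretreated 30 min at 2.5, 5 or 10 μM or 0.5% DMSO, then LPS 500 ng/mL for 1 h; Western blot for IκB-α and phospho-IκB-α (1:1000, 4 °C overnight), ECL, β-tubulin loading control; bands quantified from three independent experiments.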

The target of assay [9] is Transcription factor p65 (Mus musculus) (UniProt Q04207). In words: Inhibition of LPS-induced NF-kappaB p65 subunit translocation into nucleus of mouse RAW264.7 cells at 10 uM pretreated for 30 mins followed by LPS stimulation for 3 hrs by DAPI staining based immunofluorescence assay. The assay is classed as cell-based. Summed up: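 Cells at 1 × 10^5/mL plated overnight, pretreated 30 min, then LPS 500 ng/mL for 3 h; fixed in 4% formaldehyde, permeabilized with 1% Triton X-100, blocked in 5% BSA, anti-p65 (1:100) overnight at 4 °C, Alexa 594 secondary, DAPI nuclei. High-content imaging; nuclear minus cytoplasmic fluorescence; three independent experiments.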
Transcription factor p65 (Mus musculus), sequence (Q04207 whole entry): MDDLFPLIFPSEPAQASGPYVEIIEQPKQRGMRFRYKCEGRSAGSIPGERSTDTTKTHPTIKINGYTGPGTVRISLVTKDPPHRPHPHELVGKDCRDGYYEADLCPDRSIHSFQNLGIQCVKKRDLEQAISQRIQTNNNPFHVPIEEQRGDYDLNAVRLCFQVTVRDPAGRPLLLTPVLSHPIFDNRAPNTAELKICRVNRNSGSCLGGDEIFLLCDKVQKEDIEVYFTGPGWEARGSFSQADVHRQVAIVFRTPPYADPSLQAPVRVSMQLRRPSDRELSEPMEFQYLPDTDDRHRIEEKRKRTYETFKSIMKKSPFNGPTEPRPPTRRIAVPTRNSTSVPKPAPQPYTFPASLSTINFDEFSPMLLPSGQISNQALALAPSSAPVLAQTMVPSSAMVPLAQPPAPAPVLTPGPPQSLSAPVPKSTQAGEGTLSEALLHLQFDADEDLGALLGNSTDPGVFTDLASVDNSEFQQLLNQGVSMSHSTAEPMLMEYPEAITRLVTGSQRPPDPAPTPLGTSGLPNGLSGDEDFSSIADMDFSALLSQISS

In assay [10] the test system is RAW264.7. The assay can be described thus: Inhibition of NF-kappaB in mouse RAW264.7 cells assessed as reduction in LPS-induced COX2 expression at 1 to 9 uM pretreated for 30 mins followed by LPS stimulation for 12 hrs by Western blot analysis. It counts as cell-based. A digest of the protocol:
as §2

Assay [11] relates to Mus musculus. In words: Antiinflammatory activity in TPA-induced ear edema BALB/c mouse model assessed as reduction in epidermal hyperplasia at 10 mg/ml applied topically pretreated for 30 mins followed by TPA exposure measured after 4 hrs by hematoxylin and eosin staining based light microscopic method. The assay is classed as functional, tissue-based. Summed up:
(§4)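 Right ear pretreated topically (2.5, 5, 10 mg/mL) 30 min before TPA for 4 h; left ear acetone only; 1% hydrocortisone as positive control. Ears fixed in 4% paraformaldehyde, paraffin-embedded, cut at 4 μm, H&E stained; representative area examined qualitatively by light microscopy at 200×; n = 8 mice per group.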

Assay [12] deals with Mus musculus. The assay can be described thus: Antiinflammatory activity in TPA-induced ear edema BALB/c mouse model assessed as reduction in inflammatory cell infilteration at 10 mg/ml applied topically pretreated for 30 mins followed by TPA exposure measured after 4 hrs by hematoxylin and eosin staining based light microscopic method. The assay is classed as functional, tissue-based. A digest of the protocol: as §4

Assay [13] concerns RAW264.7. The assay can be described thus: Inhibition of LPS-induced NF-kappaB (unknown origin) transactivation expressed in mouse RAW264.7 cells at 20 uM pretreated for 30 mins followed by LPS stimulation for 6 hrs by luciferase reporter gene assay. The assay is classed as cell-based. Conditions: Homo sapiens. A digest of the protocol:
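RAW 264.7/NF-κB-luc cells (RAW 264.7 stably carrying an NF-κB-driven luciferase reporter), kept in DMEM with 10% FBS, penicillin/streptomycin and 500 μg/mL G418. Seeded at 5 × 10^5 per well for 24 h, then compound for 30 min before LPS 500 ng/mL for 6 h; DMSO 0.5% vehicle, PDTC 20 μM positive control. Firefly luminescence read on lysates; means ± SD of three independent experiments.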

Assay [14] relates to Mus musculus. In words: Antiinflammatory activity in TPA-induced ear edema BALB/c mouse model assessed as reduction in epidermal hyperplasia applied topically pretreated for 30 mins followed by TPA exposure measured after 4 hrs by hematoxylin and eosin staining based light microscopic method. The assay is classed as functional, tissue-based. A digest of the protocol:
as §4

Assay [15] deals with Mus musculus. The assay can be described thus: Antiinflammatory activity in TPA-induced ear edema BALB/c mouse model assessed as reduction in inflammatory cell infilteration applied topically pretreated for 30 mins followed by TPA exposure measured after 4 hrs by hematoxylin and eosin staining based light microscopic method. The assay is classed as functional, tissue-based. A digest of the protocol: as §4

The source made the active and inactive calls. The calls are words filed in the database; no cut-off is given here.

On to `C=C1[C@H]2C[C@H]2[C@]2(C)C=C3OC(=O)C(C)=C3[C@H](OC(C)=O)[C@@H]12`, for which, in [1], the IC50 was determined as 1.4 µM. The inhibition entry with RAW264.7 [2], with RAW264.7 [3], in the assay with RAW264.7 [4], in the assay on Mus musculus [6], with RAW264.7 [7] and with RAW264.7 [8] was “Dose-dependent effect” in each case. Besides, the inhibition at 10000 µg/mL in the assay with Mus musculus [5] came out at 23.5%. Further, the inhibition entry (in [9]; in the assay with RAW264.7 [10]) was “Active” throughout. Moreover, the outcome in the assay with Mus musculus [11] and with Mus musculus [12] was Active.

Turning to `CC(=N)NCCCC[C@H](N)C(=O)O` [L-NIL], the IC50 in assay [1] came to 7.5 µM.

Regarding `C=C1[C@H]2C[C@H]2[C@]2(C)C[C@@H]3OC(=O)C(C)=C3C[C@]12O` [SARCANDRALACTONE A], the IC50 in assay [1] is > 50 µM.

Consider `C=C1[C@H]2C[C@H]2[C@]2(C)[C@H](O)[C@]3(OC)OC(=O)C(C)=C3C[C@@H]12`, for which the IC50 in assay [1] was > 50 µM.

`C=C1[C@H]2C[C@H]2[C@]2(C)[C@H](O)[C@@]3(OC)OC(=O)C(C)=C3C[C@@H]12`: in assay [1], the IC50 is > 50 µM.

With `CC1=C2CC3=C(CO)[C@H]4C[C@H]4[C@]3(C)C[C@@H]2OC1=O` [CHLORAJAPOLIDE C], the half-maximal inhibitory concentration (IC50) in assay [1] is > 50 µM.

With `C=C1[C@H]2C[C@H]2[C@@]2(C)[C@H]1CC1=C(C)C(=O)O[C@@]1(O)[C@H]2O`, the concentration for half-maximal inhibition (IC50) in assay [1] turned out to be 35.4 µM.

Consider `C=C1[C@H]2C[C@H]2[C@]2(C)C=C3OC(=O)C(C)=C3C[C@@]12O`, for which the IC50 in [1] is > 50 µM.

Consider `S=C(S)N1CCCC1`, for which, in the assay with RAW264.7 [13], the inhibition result was “Active”.

Take `C=C1[C@H]2C[C@H]2[C@]2(C)C[C@@H]3OC(=O)C(C)=C3C[C@@H]12`: the IC50 in [1] is > 50 µM.

`C[C@]12CCC(=O)C=C1CC[C@@H]1[C@@H]2[C@@H](O)C[C@@]2(C)[C@H]1CC[C@]2(O)C(=O)CO` [HYDROCORTISONE]: the “inhibition (INH)” value in the assay on Mus musculus [6] was determined as 56.33%. Further, the result in the assay with Mus musculus [14] and in the assay with Mus musculus [15] was Active.

Turning to `C=C1[C@H]2C[C@H]2[C@]2(C)C=C3OC(=O)C(C)=C3C[C@@H]12` [CHLORANTHALACTONE A], the IC50 in [1] amounted to 33.2 µM.

The term IC50 denotes the midpoint of a concentration-inhibition curve. In general, inhibition refers to the relative decrease from the control value, in per cent.

These data come from ChEMBL document CHEMBL3868593, “Chlojaponilactone B from Chloranthus japonicus: Suppression of Inflammatory Responses via Inhibition of the NF-κB Signaling Pathway” (J Nat Prod, 2016).
